Measured values taken from ChEMBL document CHEMBL1144885 (J Med Chem, 2003).

Key:
[1] = biological target: T1, Histamine H4 receptor (Homo sapiens, UniProt Q9H3N8); assay: Intrinsic activity for Histamine H4 receptor
In short: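 SK-N-MC cells stably carrying human H4 receptor and a CRE-driven β-galactosidase reporter gene, grown overnight, then exposed 6 h at 37 °C to 1 μM forskolin plus ligand. Medium removed; cells held overnight at 4 °C in pH 8 phosphate buffer containing Triton and 4 mM ONPG; absorbance read at 405 nm. Mean ± SEM, at least three independent experiments.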

[2] = biological target: T1, Histamine H4 receptor; assay: Inhibitory activity determined by the inhibition of cAMP- stimulated beta-galactosidase transcription in SK-N-MC cells expressing the human Histamine H4 receptor; type: cell-based
In short: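 SK-N-MC cells stably carrying human H4 receptor and a CRE-driven β-galactosidase reporter gene, grown overnight, then exposed 6 h at 37 °C to 1 μM forskolin plus ligand. Mean ± SEM, at least three independent experiments.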

[3] = biological target: T2, Histamine H3 receptor (Homo sapiens, UniProt Q9Y5N1); assay: Inhibitory activity determined by the inhibition of cAMP- stimulated beta-galactosidase transcription in SK-N-MC cells expressing the human Histamine H3 receptor; type: cell-based
[4] = biological target: T1, Histamine H4 receptor; assay: Inhibitory activity measured by [3H]histamine binding to membranes of SK-N-MC cells expressing the human Histamine H4 receptor
[5] = biological target: T2, Histamine H3 receptor; assay: Inhibitory activity measured by [3H]- N alpha- methyl-histamine binding to membranes of SK-N-MC cells expressing the human Histamine H3 receptor; type: cell membranes

T1 sequence (Q9H3N8 whole entry): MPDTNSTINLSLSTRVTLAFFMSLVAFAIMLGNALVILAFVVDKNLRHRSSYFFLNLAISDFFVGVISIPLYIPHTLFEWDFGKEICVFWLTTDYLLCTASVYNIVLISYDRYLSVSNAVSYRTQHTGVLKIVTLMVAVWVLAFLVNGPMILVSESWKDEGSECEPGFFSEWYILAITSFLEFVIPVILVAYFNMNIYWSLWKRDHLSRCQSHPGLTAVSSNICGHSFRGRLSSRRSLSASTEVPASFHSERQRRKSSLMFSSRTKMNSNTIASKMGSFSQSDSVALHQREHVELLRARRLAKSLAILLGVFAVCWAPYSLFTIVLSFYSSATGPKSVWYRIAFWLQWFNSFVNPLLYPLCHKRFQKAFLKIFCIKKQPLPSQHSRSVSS
T2 sequence (Q9Y5N1 whole entry): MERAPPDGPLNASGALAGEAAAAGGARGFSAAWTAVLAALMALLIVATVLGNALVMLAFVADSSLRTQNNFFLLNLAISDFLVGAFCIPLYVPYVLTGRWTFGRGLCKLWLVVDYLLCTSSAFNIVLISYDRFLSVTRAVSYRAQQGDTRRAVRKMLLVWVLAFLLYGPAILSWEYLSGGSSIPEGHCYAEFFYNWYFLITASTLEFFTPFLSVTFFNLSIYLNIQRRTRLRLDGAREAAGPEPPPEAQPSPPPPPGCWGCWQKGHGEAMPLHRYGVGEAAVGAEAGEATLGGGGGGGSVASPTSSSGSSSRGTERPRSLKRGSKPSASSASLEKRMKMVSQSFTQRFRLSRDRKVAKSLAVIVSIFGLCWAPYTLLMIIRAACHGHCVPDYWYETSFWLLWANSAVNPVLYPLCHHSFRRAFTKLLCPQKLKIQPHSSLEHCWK

Compound	Intrinsic activity [1]	EC50 [2] [nM]	EC50 [3] [nM]	Ki [4] [nM]	Ki [5] [nM]
C[C@@H](N)Cc1c[nH]cn1	1.04	1120			
c1nc(C[C@@H]2CCNC2)c[nH]1	0.8	1020	0.389	141	1.41
c1nc(CCC2CCCCN2)c[nH]1 (centres undefined)		> 10000	> 10000	4470	
NCCCCc1c[nH]cn1 [IMBUTAMINE]	0.96	89.1	7.41		4.07
c1nc(CCCC2CCCCN2)c[nH]1 (centres undefined)		> 10000	324	575	93.3
C(=C1CCNCC1)c1c[nH]cn1		> 10000	3.16	1740	5.89
c1nc(CC2CCNC2)c[nH]1 (centres undefined)	0.83	741	1.32	51.3	3.63
C=C(c1c[nH]cn1)C1CCNCC1		> 10000	2.34	2820	3.98
O=C(c1c[nH]cn1)C1CCNCC1		> 10000	2750	479000	
c1nc(CCCC2CCCNC2)c[nH]1 (centres undefined)		> 10000		389	
NCC1CC1c1c[nH]cn1 (centres undefined)	0.56	1100	19.5	112	35.5
c1nc(C2CCNCC2)c[nH]1		> 10000	1820	2190	871
c1nc(CC2CCCCN2)c[nH]1 (centres undefined)		> 10000	794	8910	
c1nc(CCC2CCCNC2)c[nH]1 (centres undefined)	0.48	2040	513	324	182
c1nc(CC2CCCNC2)c[nH]1 (centres undefined)	0.64	3980	49	617	67.6
N[C@@H]1C[C@H]1c1cnc[nH]1 [VUF-5296]		> 10000	57.5	3800	67.6
NCCCCCCc1cnc[nH]1		> 10000	33.1	759	10
NCCCCCc1c[nH]cn1 [IMPENTAMINE]		> 10000	2.34	372	
NCCCc1c[nH]cn1 [HOMOHISTAMINE]	0.82	214	42.7		49
c1nc(C[C@H]2CCNC2)c[nH]1	0.85	417	2.09	37.2	5.25
c1nc(CCC2CCNCC2)c[nH]1		> 10000	13.2	372	20
C1=C(c2c[nH]cn2)CCNC1		> 10000	1510	263000	4270
c1nc(CC2CCNCC2)c[nH]1 [IMMEPIP]	0.73	56.2	0.132		0.479
c1ncc(CCCC2CCNCC2)[nH]1		> 10000	8.32	617	4.47
N[C@H]1C[C@@H]1c1c[nH]cn1 [VUF-5297]	0.61	7080	5.89	1100	9.33
